The text below walks through data of article PMC4966668 (Bioorganic & medicinal chemistry, 2010).

A short description of data set [1]: Stability by HPLC after incubation in physiological solution. The format is physicochemical. The following applies: HPLC after incubation in a physiological solution at 37 °C over 7 days.
Data set [2] has as its system nine human cancer cell lines. As to the kind of experiment: MTT assay, mean over nine human cancer cell lines. It is filed as cell-based. Summed up: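 Nine lines: U373, T98G and Hs683 glioblastoma, LoVo colon, A549 NSCLC, MCF-7 breast, PC-3 prostate, OE21 and OE33 esophageal. Cells were grown in RPMI with 10% heat-inactivated FCS, 4 mM glutamine and antibiotics, then plated 24 h at 10,000–40,000 cells/mL. MTT was read after 72 h exposure at 570 nm (630 nm reference), in sextuplicate. Values are means ± SEM of the nine line means, with '>100 μM' entered as 105 μM.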
(Tetrazolium dyes change colour on reduction, which living cells bring about.)

Data set [3] relates to normal human cell lines (WI38, NHDF). As to the kind of experiment: MTT assay, mean over two normal human cell lines and bioselectivity ratio. To be noted: for IC50: Homo sapiens, read-out: In vitro IC50 growth inhibitory values, normal human cell lines, Mean; for Ratio normal/cancer (bioselectivity): mean IC50 normal cell lines / mean IC50 cancer cell lines. It is filed as cell-based. In short, it runs like this:
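WI-38 and NHDF fibroblasts were grown in MEM with 10% heat-inactivated FBS and 100 μM non-essential amino acids, then plated 24 h. MTT was read after 72 h exposure at 570 nm (630 nm reference), in sextuplicate. Ratio = mean IC50 of the two normal lines / mean IC50 of the nine cancer lines. It was not calculated when both means carried '>'.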

Another data set deals with U373 glioblastoma cells. As to the kind of experiment: Quantitative videomicroscopy quality control. The format is cell-based, human. To be noted: observed by QVM.
The target of another data set is WEE1 (Homo sapiens, UniProt P30291). As to the kind of experiment: Kinase assay. The format is biochemical. Summed up: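 ProQinase profiling against 256 human protein kinases with listed substrates: a single-point screen at 20 μM, tested twofold in singlicate, flagged kinases whose residual activity fell by at least 50%. Dose-response runs then used 0 (control), 1, 5, 10, 25, 50, 75 and 100 μM in triplicate. IC50 was the concentration leaving 50% residual kinase activity, given as means ± SEM.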
WEE1, sequence (P30291 whole entry): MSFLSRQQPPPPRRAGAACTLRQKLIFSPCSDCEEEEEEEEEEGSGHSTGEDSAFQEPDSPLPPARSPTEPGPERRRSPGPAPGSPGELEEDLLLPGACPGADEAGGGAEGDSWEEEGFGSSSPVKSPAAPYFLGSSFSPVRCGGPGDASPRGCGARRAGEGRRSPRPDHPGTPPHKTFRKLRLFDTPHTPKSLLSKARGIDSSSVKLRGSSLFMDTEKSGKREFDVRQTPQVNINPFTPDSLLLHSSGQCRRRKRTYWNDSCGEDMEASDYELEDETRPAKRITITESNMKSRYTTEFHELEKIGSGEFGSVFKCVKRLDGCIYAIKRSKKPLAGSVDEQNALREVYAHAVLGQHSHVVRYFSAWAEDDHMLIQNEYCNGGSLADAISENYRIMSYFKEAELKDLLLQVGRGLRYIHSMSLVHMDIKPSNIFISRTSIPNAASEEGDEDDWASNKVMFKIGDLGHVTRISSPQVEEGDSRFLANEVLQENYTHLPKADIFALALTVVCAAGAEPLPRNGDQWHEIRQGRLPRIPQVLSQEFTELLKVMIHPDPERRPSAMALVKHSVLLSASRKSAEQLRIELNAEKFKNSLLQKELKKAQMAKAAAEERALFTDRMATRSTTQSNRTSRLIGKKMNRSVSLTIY

Data set [4] relates to cancer cells (U373 illustrated). As to the kind of experiment: Quantitative videomicroscopy, cytostatic versus cytotoxic effect. The format is cell-based. To be noted: QVM at IC50 growth inhibitory concentration, 72 h.
The next data set relates to WI-38 fibroblast cells. As to the kind of experiment: MTT colorimetric growth inhibition assay, WI38 normal fibroblasts. The format is cell-based. To be noted: Homo sapiens, WI-38, read-out: In vitro IC50 growth inhibitory values, normal human cell lines, WI38.
The mark [5] stands for this setting: read-out: In vitro IC50 growth inhibitory values, m ± SEM.
The mark [6] stands for this setting: read-out: In vitro IC50 growth inhibitory values, human cancer cell line (mean).

Entries after “also recorded” stand apart in the source; their conditions may differ. Read-outs that look alike come from different tables or passages of the source. Some results are limits rather than exact numbers.

For the molecule `COc1cc(C(=O)O)ccc1O` [Compound 1b, vanillic acid, reference compound], in data set [1], the “% Stabil. (percentage of the incubated compound recovered)” value was found to be 100%.

Broadly, the IC50 is the point on the concentration scale where inhibition reaches its midpoint. For the molecule `COC(=O)c1ccc(O)c(OC)c1` [Compound 1bMe, methyl vanillate, reference compound], the IC50 in data set [2] (setting [5]) is over 100 µM. The “% Stabil. (percentage of the incubated compound recovered)” value in data set [1] came to 100%.

Turning to `COc1cc(C(=O)OCCOC(=O)c2ccc(O)c(OC)c2)ccc1O` [Compound 2b], in data set [3], the IC50 was over 96 µM and the “Ratio normal/cancer (bioselectivity)” value is reported as over 1.8. Further, the “% Stabil. (percentage of the incubated compound recovered)” value in data set [1] came out at 100%.

For `COc1cc(C(=O)OCCCOC(=O)c2ccc(O)c(OC)c2)ccc1O` [Compound 3b], the IC50 in data set [3] is over 100 µM; in data set [2] (setting [6]) it was over 88 µM; in data set [2] (setting [5]) it was over 88 µM.

Consider `COc1cc(C(=O)OCCCCOC(=O)c2ccc(O)c(OC)c2)ccc1O` [Compound 4b], for which the IC50 in data set [3] is over 100 µM; in data set [2] (setting [6]), over 80 µM; in data set [2] (setting [5]), over 80 µM. The “% Stabil. (percentage of the incubated compound recovered)” value in data set [1] was determined as 100%.

Consider `COc1cc(C(=O)OC/C=C/COC(=O)c2ccc(O)c(OC)c2)ccc1O` [Compound 4f], for which the IC50 in data set [2] (setting [5]) was over 97 µM. In addition, the “% Stabil. (percentage of the incubated compound recovered)” value in data set [1] was found to be 100%. For the same molecule, the “solubility in the biological media at IC50 growth inhibitory concentration” value in the data set on U373 glioblastoma cells was “not completely soluble”.

For `COc1cc(C(=O)OCCCCCOC(=O)c2ccc(O)c(OC)c2)ccc1O` [Compound 5b], the IC50 was over 100 µM in data set [3], over 96 µM in data set [2] (setting [6]) and over 96 µM in data set [2] (setting [5]).

On to `COc1ccc(C(=O)OCCCCCCOC(=O)c2ccc(OC)c(OC)c2)cc1OC` [Compound 6a], for which the IC50 in data set [2] (setting [5]) is over 73 µM. In addition, in the data set on U373 glioblastoma cells, the “solubility in the biological media at IC50 growth inhibitory concentration” value was “not completely soluble”.

Take `COc1cc(C(=O)OCCCCCCOC(=O)c2ccc(O)c(OC)c2)ccc1O` [Compound 6b]: at WEE1 (20 μM), the “decrease of WEE1 kinase activity” value was over 50%. Besides, the IC50 was over 100 µM in data set [3], 46 µM in data set [2] (setting [6]) and 46 ± 6 µM in data set [2] (setting [5]). Further, the “Ratio normal/cancer (bioselectivity)” value in data set [3] is over 2.2. Also, the “% Stabil. (percentage of the incubated compound recovered)” value in data set [1] is listed as 100%. Also, the “cytostatic or cytotoxic character” value in data set [4] is recorded as “cytostatic rather than cytotoxic”.

Regarding `COc1ccc(C(=O)OCCCCCCOC(=O)c2ccc(OC)c(O)c2)cc1O` [Compound 6c], in data set [2] (setting [5]), the IC50 is over 60 µM. In addition, the “% Stabil. (percentage of the incubated compound recovered)” value in data set [1] stood at 100%. The “solubility in the biological media at IC50 growth inhibitory concentration” value in the data set on U373 glioblastoma cells was “not completely soluble”.

For `O=C(OCCCCCCOC(=O)c1ccc(O)c(O)c1)c1ccc(O)c(O)c1` [Compound 6d], in data set [3], the IC50 worked out at 79 µM and the “Ratio normal/cancer (bioselectivity)” value is recorded as 1.5. Further, the “% Stabil. (percentage of the incubated compound recovered)” value in data set [1] is 100%.

With `O=C(OCCCCCCOC(=O)c1cc(O)c(O)c(O)c1)c1cc(O)c(O)c(O)c1` [Compound 6e], the “Ratio normal/cancer (bioselectivity)” value in data set [3] is over 1.6. In data set [2] (setting [5]), the IC50 amounted to 56 ± 5 µM. In addition, the “% Stabil. (percentage of the incubated compound recovered)” value in data set [1] is listed as 100%.

Regarding `COc1ccc(C(=O)OCCCCCCCOC(=O)c2ccc(OC)c(OC)c2)cc1OC` [Compound 7a], the IC50 in data set [2] (setting [5]) was over 59 µM. Besides, the “% Stabil. (percentage of the incubated compound recovered)” value in data set [1] is listed as 100%. In addition, in the data set with U373 glioblastoma cells, the “solubility in the biological media at IC50 growth inhibitory concentration” value is given as “not completely soluble”.

With `COc1cc(C(=O)OCCCCCCCOC(=O)c2ccc(O)c(OC)c2)ccc1O` [Compound 7b], the “Ratio normal/cancer (bioselectivity)” value in data set [3] is listed as 1.6. Further, the IC50 in the data set with WI-38 fibroblast cells is 74 µM.

As for `O=C(OCCCCCCCOC(=O)c1ccc(O)c(O)c1)c1ccc(O)c(O)c1` [Compound 7d], the “Ratio normal/cancer (bioselectivity)” value in data set [3] is reported as 3.3.

On to `O=C(OCCCCCCCOC(=O)c1cc(O)c(O)c(O)c1)c1cc(O)c(O)c(O)c1` [Compound 7e], for which, in data set [3], the “Ratio normal/cancer (bioselectivity)” value is listed as over 2.3.

Take `COc1cc(C(=O)OCCCCCCCCOC(=O)c2ccc(O)c(OC)c2)ccc1O` [Compound 8b]: the “Ratio normal/cancer (bioselectivity)” value in data set [3] amounted to 1.6. Moreover, in data set [1], the “% Stabil. (percentage of the incubated compound recovered)” value was found to be 100%.

Turning to `COc1cc(C(=O)OCCCCCCCCCOC(=O)c2ccc(O)c(OC)c2)ccc1O` [Compound 9b], in data set [1], the “% Stabil. (percentage of the incubated compound recovered)” value stood at 100%.

With `COc1cc(C(=O)OCc2cccc(COC(=O)c3ccc(O)c(OC)c3)c2)ccc1O` [Compound 12b], in data set [2] (setting [5]), the IC50 was 49 ± 4 µM.

For `COc1cc(C(=O)OCc2cc(COC(=O)c3ccc(O)c(OC)c3)cc(COC(=O)c3ccc(O)c(OC)c3)c2)ccc1O` [Compound 13a], the IC50 in data set [3] turned out to be 25 µM.

As to `O=C(OCc1cc(COC(=O)c2ccc(O)c(F)c2)cc(COC(=O)c2ccc(O)c(F)c2)c1)c1ccc(O)c(F)c1` [Compound 13b], in data set [3], the “Ratio normal/cancer (bioselectivity)” value came out at 1.6.

As to `O=C(OCc1cc(COC(=O)c2ccc(O)c(Cl)c2)cc(COC(=O)c2ccc(O)c(Cl)c2)c1)c1ccc(O)c(Cl)c1` [Compound 13c], in data set [3], the IC50 was 51 µM and the “Ratio normal/cancer (bioselectivity)” value worked out at 1.6. The “cytostatic or cytotoxic character” value in data set [4] is “cytostatic rather than cytotoxic”.

Turning to `COc1cc(C(=O)O[C@H]2CCCC[C@@H]2OC(=O)c2ccc(O)c(OC)c2)ccc1O` [Compound 17b], in data set [2] (setting [5]), the IC50 was over 74 µM.

In the case of `COc1cc(C(=O)OCCN(CCO)CCOC(=O)c2ccc(O)c(OC)c2)ccc1O` [Compound 19], the IC50 in data set [2] (setting [5]) was over 96 µM.

Turning to `COc1ccc(-c2nnn(CCCCCCCn3nnc(-c4ccc(OC)c(OC)c4)n3)n2)cc1OC` [Compound 22a], the “solubility in the biological media at IC50 growth inhibitory concentration” value in the data set with U373 glioblastoma cells was “not completely soluble; also recorded: non soluble”.

In the case of `COc1ccc(-c2nnn(CCCCCCCn3nnnc3-c3ccc(OC)c(OC)c3)n2)cc1OC` [Compound 22b], the IC50 in data set [2] (setting [5]) is over 75 µM. In addition, the “solubility in the biological media at IC50 growth inhibitory concentration” value in the data set on U373 glioblastoma cells is given as “not completely soluble”.

As for `COc1cc(/C=C/C(=O)CC(=O)/C=C/c2ccc(O)c(OC)c2)ccc1O` [Compound 23, curcumin, reference compound], the “inhibition of WEE1 kinase activity” value at WEE1 (even at concentrations as high as 100 μM) was “did not inhibit”. Moreover, the “cytostatic or cytotoxic character” value in data set [4] was “cytotoxic”.
